Measured values published in ChEMBL document CHEMBL1649382, “Synthesis and in vitro anticancer evaluation of some novel hexahydroquinoline derivatives having a benzenesulfonamide moiety” (Eur J Med Chem, 2011).
Converted amounts (≈) assume the structure as drawn.

How the values were obtained:
[1] = Cytotoxicity against mouse EAC assessed as non-viable cells at 10 ug/ml after 2 hrs by trypan blue exclusion test; assay type: functional, Ehrlich
Method in brief: (§1)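 Mouse EAC cells came from ascitic fluid by needle aspiration, at 2.5×10^6 per mL in RPMI-1640. Each tube held 0.8 mL medium (glutamine, fetal calf serum, streptomycin, penicillin), 0.1 mL compound dissolved in DMSO (stock 10–100 µg per mL) and 0.1 mL of cells, at 37 °C for 2 h. Trypan blue staining gave the percentage of non-viable cells, as the mean of three experiments ± SD.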

[2] = Cytotoxicity against mouse EAC assessed as non-viable cells at 50 ug/ml after 2 hrs by trypan blue exclusion test; assay type: functional, Ehrlich; method in brief: as §1
[3] = Cytotoxicity against mouse EAC assessed as non-viable cells at 25 ug/ml after 2 hrs by trypan blue exclusion test; assay type: functional, Ehrlich; method in brief: as §1
[4] = Cytotoxicity against mouse EAC assessed as non-viable cells at 100 ug/ml after 2 hrs by trypan blue exclusion test; assay type: functional, Ehrlich; method in brief: as §1
[5] = Cytotoxicity against mouse EAC assessed as non-viable cells after 2 hrs by trypan blue exclusion test; assay type: functional, cell-based; conditions: Ehrlich
Method in brief: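 EAC cells were aspirated from the ascitic fluid of preinoculated mice and suspended in RPMI-1640 at 2.5×10^6 per mL. Each tube held 0.8 mL supplemented medium, 0.1 mL of a DMSO solution (100, 50, 25 or 10 µg per mL DMSO) and 0.1 mL of cells, incubated 2 h at 37 °C. Non-viable cells were counted by trypan blue. The survival-versus-concentration curve gave IC50, the concentration causing 50% mortality.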

Compound | Activity [1] | Activity [2] | Activity [3] | Activity [4] | IC50 [5]
CC(Cl)CC(=O)NC1=C(C#N)C(c2ccc(Cl)cc2Cl)C2=C(CCCC2=O)N1c1ccc(S(N)(=O)=O)cc1 (stereo not given) | 20% | 55% | 50% | 60% | 25 µg/mL (≈ 42.1 µM)
N#CC1=C(NC(=O)C2CC2)N(c2ccc(S(N)(=O)=O)cc2)C2=C(C(=O)CCC2)C1c1ccc(Cl)cc1Cl (stereo not given) | 20% | 40% | 40% | 60% | 75 µg/mL (≈ 135 µM)
N#CC1=C(NC(=O)c2ccccc2)N(c2ccc(S(N)(=O)=O)cc2)C2=C(C(=O)CCC2)C1c1ccc(Cl)cc1Cl (stereo not given) | 50% | 70% | 60% | 75% | 10 µg/mL (≈ 16.8 µM)
Cc1ccc(C(=O)NC2=C(C#N)C(c3ccc(Cl)cc3Cl)C3=C(CCCC3=O)N2c2ccc(S(N)(=O)=O)cc2)cc1 (stereo not given) | 20% | 40% | 30% | 40% | > 100 µg/mL
N#CC1=C(NC(=O)/C=C/c2ccccc2)N(c2ccc(S(N)(=O)=O)cc2)C2=C(C(=O)CCC2)C1c1ccc(Cl)cc1Cl (stereo not given) | 30% | 40% | 30% | 45% | > 100 µg/mL
N#CC1=C(NC(=O)c2ccc([N+](=O)[O-])cc2)N(c2ccc(S(N)(=O)=O)cc2)C2=C(C(=O)CCC2)C1c1ccc(Cl)cc1Cl (stereo not given) | 40% | 50% | 40% | 70% | 50 µg/mL (≈ 78.3 µM)
COc1cc(C(=O)NC2=C(C#N)C(c3ccc(Cl)cc3Cl)C3=C(CCCC3=O)N2c2ccc(S(N)(=O)=O)cc2)cc(OC)c1OC (stereo not given) | 0% | 95% | 20% | 95% | 60 µg/mL (≈ 87.8 µM)
CC(Cl)Cc1nc2c(c(=O)[nH]1)C(c1ccc(Cl)cc1Cl)C1=C(CCCC1=O)N2c1ccc(S(N)(=O)=O)cc1 (stereo not given) | 30% | 40% | 40% | 60% | > 100 µg/mL
NS(=O)(=O)c1ccc(N2C3=C(C(=O)CCC3)C(c3ccc(Cl)cc3Cl)c3c2nc(C2CC2)[nH]c3=O)cc1 (stereo not given) | 27% | 52% | 44% | 60% | 56 µg/mL (≈ 100 µM)
NS(=O)(=O)c1ccc(N2C3=C(C(=O)CCC3)C(c3ccc(Cl)cc3Cl)c3c2nc(-c2ccccc2)[nH]c3=O)cc1 (stereo not given) | 0% | 10% | 0% | 60% | > 100 µg/mL
Cc1ccc(-c2nc3c(c(=O)[nH]2)C(c2ccc(Cl)cc2Cl)C2=C(CCCC2=O)N3c2ccc(S(N)(=O)=O)cc2)cc1 (stereo not given) | 30% | 55% | 55% | 60% | 28 µg/mL (≈ 46.1 µM)
NS(=O)(=O)c1ccc(N2C3=C(C(=O)CCC3)C(c3ccc(Cl)cc3Cl)c3c2nc(-c2ccc(Br)cc2)[nH]c3=O)cc1 (stereo not given) | 20% | 60% | 50% | 100% | 25 µg/mL (≈ 37.2 µM)
NS(=O)(=O)c1ccc(N2C3=C(C(=O)CCC3)C(c3ccc(Cl)cc3Cl)c3c2nc(CCl)[nH]c3=O)cc1 (stereo not given) | 30% | 35% | 30% | 40% | > 100 µg/mL
NC(=O)C1=C(N)N(c2ccc(S(N)(=O)=O)cc2)C2=C(C(=O)CCC2)C1c1ccc(Cl)cc1Cl (stereo not given) | 30% | 40% | 30% | 45% | > 100 µg/mL
NC1=C(C(=O)O)C(c2ccc(Cl)cc2Cl)C2=C(CCCC2=O)N1c1ccc(S(N)(=O)=O)cc1 (stereo not given) | 0% | 10% | 0% | 60% | > 100 µg/mL
CN(C)c1ccc(/C=N/C2=C(C#N)C(c3ccc(Cl)cc3Cl)C3=C(CCCC3=O)N2c2ccc(S(N)(=O)=O)cc2)cc1 (stereo not given) | 10% | 30% | 30% | 40% | > 100 µg/mL
CN(C)c1ccc(/C=C/C=N/C2=C(C#N)C(c3ccc(Cl)cc3Cl)C3=C(CCCC3=O)N2c2ccc(S(N)(=O)=O)cc2)cc1 (stereo not given) | 10% | 20% | 20% | 20% | > 100 µg/mL
N#CC1=C(/N=C/c2ccc([N+](=O)[O-])cc2[N+](=O)[O-])N(c2ccc(S(N)(=O)=O)cc2)C2=C(C(=O)CCC2)C1c1ccc(Cl)cc1Cl (stereo not given) | 10% | 20% | 20% | 20% | > 100 µg/mL
CC(=O)CC(=O)NC1=C(C#N)C(c2ccc(Cl)cc2Cl)C2=C(CCCC2=O)N1c1ccc(S(N)(=O)=O)cc1 (stereo not given) | 40% | 60% | 44% | 80% | 64 µg/mL (≈ 112 µM)
Cc1nc2c(c(=S)[nH]1)C(c1ccc(Cl)cc1Cl)C1=C(CCCC1=O)N2c1ccc(S(N)(=O)=O)cc1 (stereo not given) | 30% | 40% | 40% | 60% | > 100 µg/mL
CCO/C=N/C1=C(C#N)C(c2ccc(Cl)cc2Cl)C2=C(CCCC2=O)N1c1ccc(S(N)(=O)=O)cc1 (stereo not given) | 30% | 35% | 30% | 40% | > 100 µg/mL
N#CC1=C(N)N(c2ccc(S(N)(=O)=O)cc2)C2=C(C(=O)CCC2)C1c1ccc(Cl)cc1Cl (stereo not given) | 40% | 65% | 50% | 95% | 25 µg/mL (≈ 51.1 µM)
COc1cccc2c1C(=O)c1c(O)c3c(c(O)c1C2=O)C[C@@](O)(C(=O)CO)C[C@@H]3O[C@H]1C[C@H](N)[C@H](O)[C@H](C)O1 [DOXORUBICIN] | 19% | 68% | 32% | 100% | 38 µg/mL (≈ 69.9 µM)
